{
  "source": "ChEMBL document CHEMBL1150225",
  "about": "“Cytotoxic cholestane glycosides from the bulbs of Ornithogalum saundersiae” (J Nat Prod, 2001)",
  "system": "HL-60",
  "assay": "Cytotoxicity against human HL60 cells after 72 hrs by MTT assay",
  "format": "functional, cell-based",
  "details": "HL-60, 72 h",
  "summary_of_the_method": "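HL-60 leukemia cells kept in RPMI 1640 with 10% fetal bovine serum, L-glutamine, 100 units/mL penicillin and 100 μg/mL streptomycin. Cells at 3 × 10^4 cells/mL exposed continuously to compound for 72 h. Growth read by MTT reduction. IC50 (50% inhibition) calculated from each compound's dose–response curve.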",
  "data": [
    {"smiles": "COc1cc(C(=O)O[C@H]2[C@H](O[C@@H]3[C@@H](OC(C)=O)[C@H](O[C@H]4C[C@H]5[C@@H]6CC=C7C[C@@H](O)CC[C@]7(C)[C@H]6CC[C@]5(C)[C@@]4(O)[C@H](C)C(=O)CCC(C)C)OC[C@@H]3O)OC[C@@H](O[C@@H]3O[C@H](CO)[C@@H](O)[C@H](O)[C@H]3O)[C@@H]2O)cc(OC)c1OC", "values": [
      {"measurement": "IC50", "result": 14, "unit": "nM"}
    ]},
    {"smiles": "CC(C)CCC(=O)[C@@H](C)[C@@]1(O)[C@@H](O[C@@H]2OC[C@H](O)[C@H](O[C@@H]3OC[C@@H](O)[C@H](O)[C@H]3O)[C@H]2O)C[C@H]2[C@@H]3CC=C4C[C@@H](O)CC[C@]4(C)[C@H]3CC[C@@]21C", "values": [
      {"measurement": "IC50", "result": 190, "unit": "nM"}
    ]},
    {"smiles": "COc1cccc2c1C(=O)c1c(O)c3c(c(O)c1C2=O)C[C@@](O)(C(=O)CO)C[C@@H]3O[C@H]1C[C@H](N)[C@H](O)[C@H](C)O1", "note": "[DOXORUBICIN]", "values": [
      {"measurement": "IC50", "result": 7.2, "unit": "nM"}
    ]},
    {"smiles": "COc1cc([C@@H]2c3cc4c(cc3[C@@H](O[C@@H]3O[C@@H]5CO[C@@H](C)O[C@H]5[C@H](O)[C@H]3O)[C@H]3COC(=O)[C@H]23)OCO4)cc(OC)c1O", "note": "[ETOPOSIDE]", "values": [
      {"measurement": "IC50", "result": 25, "unit": "nM"}
    ]},
    {"smiles": "CN(Cc1cnc2nc(N)nc(N)c2n1)c1ccc(C(=O)N[C@@H](CCC(=O)O)C(=O)O)cc1", "note": "[METHOTREXATE]", "values": [
      {"measurement": "IC50", "result": 12, "unit": "nM"}
    ]}
  ]
}
